Assay results published in ChEMBL document CHEMBL1135649, “CycloSal-BVDUMP pronucleotides: how to convert an antiviral-inactive nucleoside analogue into a bioactive compound against EBV” (J Med Chem, 2002).

Assays:
[1] = Partition coefficient (logP); format: physicochemical; conditions: octanol/water
How it was run: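 Compound dissolved in 0.3 mL 1-octanol and shaken with 0.3 mL water by vortexing for 10 min. Phases separated by centrifugation. Each phase analysed by RP-18 HPLC with UV detection at 250 nm. P taken from the ratio of aqueous and organic peak areas.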

Nucleic Acid = test: Effective concentration for the inhibition of Epstein-Barr virus EBV-DNA synthesis in human lymphoblastoid P3HR-1 cells; format: functional, cell-based; conditions: human gammaherpesvirus 4, P3HR-1
How it was run: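 P3HR-1 (EBV producer) cells in RPMI-1640 with 10% heat-inactivated FCS at 36.5 °C, seeded at 10⁶ cells/mL. TPA 20 ng/mL added to induce virus production. Compound given at a range of concentrations for 7 days. DNA extracted and 10 μg used for slot blot hybridization with a digoxigenin-labeled EBV BamHI-W probe, chemiluminescence and densitometry. EC50 obtained by regression against untreated cells.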

[2] = Selectivity index as the ratio of CC50 value to that of EC50 value.; format: functional
How it was run: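 Selectivity index is CC50 (μM)/EC50 (μM). CC50 is for P3HR-1 growth over 7 days, read by cell count. EC50 is for EBV DNA synthesis in TPA-induced P3HR-1 cells over 7 days, read by slot blot.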

P3HR-1 [3] = test: Cytotoxic concentration for inhibition of human lymphoblastoid P3HR-1 cell growth; format: functional
How it was run: (§1)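 P3HR-1 cells seeded at 2 × 10⁵ cells/mL and grown 7 days with compound at a range of concentrations. Cells counted on a particle counter. CC50 calculated as 50% inhibition of cell growth.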

P3HR-1 [4] = test: Cytotoxic concentration for the inhibition of P3HR-1 cell growth; format: functional; conditions: Homo sapiens; how it was run: as §1
[5] = Selectivity as the ratio of CC50 value to that of EC50 value.; format: functional
How it was run: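 Ratio CC50/EC50, both in P3HR-1 cells over 7 days at varied concentrations. EC50: cells seeded at 10⁶ cells/mL, induced with TPA 20 ng/mL; EBV DNA in 10 μg total DNA by slot blot with digoxigenin-labeled BamHI-W probe, chemiluminescence and densitometry; regression against untreated cells. CC50: growth from 2 × 10⁵ cells/mL, cells counted with a particle counter.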

Cc1cccc2c1OP(=O)(OC[C@H]1O[C@@H](n3cc(/C=C/Br)c(=O)[nH]c3=O)C[C@@H]1OC(=O)[C@@H](N)C(C)C)OC2 (stereo partly specified)
logP [1]: -0.1 | EC50 (Nucleic Acid): 81.8 µM | SI [2]: 0.6 | CC50 (P3HR-1 [3]): 47 µM

CCC(C)[C@H](N)C(=O)O[C@H]1C[C@H](n2cc(/C=C/Br)c(=O)[nH]c2=O)O[C@@H]1COP1(=O)OCc2cccc(C)c2O1 (stereo partly specified)
logP [1]: -0.02 | EC50 (Nucleic Acid): > 135 µM | CC50 (P3HR-1 [3]): 78 µM

CC(=O)O[C@H]1C[C@H](n2cc(/C=C/Br)c(=O)[nH]c2=O)O[C@@H]1COP1(=O)OCc2cccc(C)c2O1 (stereo partly specified)
logP [1]: 2.2 | CC50 (P3HR-1 [3]): 109 µM

Cc1cccc2c1OP(=O)(OC[C@H]1O[C@@H](n3cc(/C=C/Br)c(=O)[nH]c3=O)C[C@@H]1OC(=O)[C@@H](N)Cc1ccccc1)OC2 (stereo partly specified)
logP [1]: 0.5 | EC50 (Nucleic Acid): ≥ 129 µM | CC50 (P3HR-1 [3]): 35 µM

O=c1[nH]c(=O)n([C@H]2C[C@H](O)[C@@H](CO)O2)cc1/C=C/Br [BRIVUDINE]
logP [1]: 0.33 | EC50 (Nucleic Acid): > 300 µM | CC50 (P3HR-1 [4]): 225 µM

O=c1[nH]c(=O)n([C@H]2C[C@H](O)[C@@H](COP3(=O)OCc4cc(Cl)ccc4O3)O2)cc1/C=C/Br (stereo partly specified)
logP [1]: 1.8 | EC50 (Nucleic Acid): 25.8 µM | SI [2]: 3.1 | CC50 (P3HR-1 [3]): 80 µM

Cc1cc(C)c2c(c1)COP(=O)(OC[C@H]1O[C@@H](n3cc(/C=C/Br)c(=O)[nH]c3=O)C[C@@H]1O)O2 (stereo partly specified)
logP [1]: 2.2 | EC50 (Nucleic Acid): 14.4 µM | SI [2]: 9.9 | CC50 (P3HR-1 [3]): 143 µM

CCCCCCCCCCC(=O)O[C@H]1C[C@H](n2cc(/C=C/Br)c(=O)[nH]c2=O)O[C@@H]1COP1(=O)OCc2cccc(C)c2O1 (stereo partly specified)
logP [1]: 2.8 | EC50 (Nucleic Acid): > 149 µM | CC50 (P3HR-1 [4]): > 299 µM

Cc1cccc2c1OP(=O)(OC[C@H]1O[C@@H](n3cc(/C=C/Br)c(=O)[nH]c3=O)C[C@@H]1OC(=O)[C@H](N)Cc1ccccc1)OC2 (stereo partly specified)
logP [1]: 0.5 | EC50 (Nucleic Acid): 46.5 µM | SI [2]: 1.4 | CC50 (P3HR-1 [3]): 66 µM

O=c1[nH]c(=O)n([C@H]2C[C@H](O)[C@@H](COP3(=O)OCc4ccccc4O3)O2)cc1/C=C/Br (stereo partly specified)
logP [1]: 1.5 | EC50 (Nucleic Acid): 12.3 µM | SI [2]: 7.5 | CC50 (P3HR-1 [3]): 92 µM

Cc1cccc2c1OP(=O)(OC[C@H]1O[C@@H](n3cc(/C=C/Br)c(=O)[nH]c3=O)C[C@@H]1OC(=O)[C@@H]1CCCN1)OC2 (stereo partly specified)
logP [1]: -0.4 | EC50 (Nucleic Acid): ≥ 138 µM | CC50 (P3HR-1 [3]): 36 µM

CC(=O)CCC(=O)O[C@H]1C[C@H](n2cc(/C=C/Br)c(=O)[nH]c2=O)O[C@@H]1COP1(=O)OCc2cccc(C)c2O1 (stereo partly specified)
logP [1]: 2.3 | EC50 (Nucleic Acid): > 163 µM | CC50 (P3HR-1 [3]): 152 µM

Cc1cccc2c1OP(=O)(OC[C@H]1O[C@@H](n3cc(/C=C/Br)c(=O)[nH]c3=O)C[C@@H]1OC(=O)CN)OC2 (stereo partly specified)
logP [1]: -0.8 | EC50 (Nucleic Acid): 43.5 µM | SI [2]: 2.1 | CC50 (P3HR-1 [3]): 93 µM

CC(C)(C)c1cccc2c1OP(=O)(OC[C@H]1O[C@@H](n3cc(/C=C/Br)c(=O)[nH]c3=O)C[C@@H]1O)OC2 (stereo partly specified)
logP [1]: 2.9 | EC50 (Nucleic Acid): 32.5 µM | SI [2]: 2.5 | CC50 (P3HR-1 [3]): 80 µM

CCC(C)[C@@H](N)C(=O)O[C@H]1C[C@H](n2cc(/C=C/Br)c(=O)[nH]c2=O)O[C@@H]1COP1(=O)OCc2cccc(C)c2O1 (stereo partly specified)
logP [1]: -0.02 | EC50 (Nucleic Acid): > 135 µM | CC50 (P3HR-1 [3]): 37 µM

Cc1cccc2c1OP(=O)(OC[C@H]1O[C@@H](n3cc(/C=C/Br)c(=O)[nH]c3=O)C[C@@H]1OC(=O)[C@H]1CCCN1)OC2 (stereo partly specified)
logP [1]: -0.4 | EC50 (Nucleic Acid): ≥ 138 µM | CC50 (P3HR-1 [3]): 38 µM

Cc1cccc2c1OP(=O)(OC[C@H]1O[C@@H](n3cc(/C=C/Br)c(=O)[nH]c3=O)C[C@@H]1OC(=O)[C@@H](N)CC(C)C)OC2 (stereo partly specified)
logP [1]: 0.4 | EC50 (Nucleic Acid): 23 µM | SI [2]: 2 | CC50 (P3HR-1 [3]): 45 µM

Cc1cccc2c1OP(=O)(OC[C@H]1O[C@@H](n3cc(/C=C/Br)c(=O)[nH]c3=O)C[C@@H]1OC(=O)[C@H](N)CC(C)C)OC2 (stereo partly specified)
logP [1]: 0.4 | EC50 (Nucleic Acid): > 135 µM | CC50 (P3HR-1 [3]): 65 µM

CCCCCCC(=O)O[C@H]1C[C@H](n2cc(/C=C/Br)c(=O)[nH]c2=O)O[C@@H]1COP1(=O)OCc2cccc(C)c2O1 (stereo partly specified)
logP [1]: 2.6 | EC50 (Nucleic Acid): > 163 µM | CC50 (P3HR-1 [4]): > 326 µM

Nc1nc2c(ncn2COCCO)c(=O)[nH]1 [ACYCLOVIR]
EC50 (Nucleic Acid): 6.75 µM | CC50 (P3HR-1 [4]): 392 µM | Selectivity [5]: 58

Cc1cccc2c1OP(=O)(OC[C@H]1O[C@@H](n3cc(/C=C/Br)c(=O)[nH]c3=O)C[C@@H]1OC(=O)CC(C)C)OC2 (stereo partly specified)
logP [1]: 2.4 | EC50 (Nucleic Acid): > 171 µM | CC50 (P3HR-1 [3]): 104 µM

Cc1cccc2c1OP(=O)(OC[C@H]1O[C@@H](n3cc(/C=C/Br)c(=O)[nH]c3=O)C[C@@H]1OC(=O)[C@H](N)C(C)C)OC2 (stereo partly specified)
logP [1]: -0.1 | EC50 (Nucleic Acid): > 137 µM | CC50 (P3HR-1 [3]): 80 µM

COc1ccc2c(c1)COP(=O)(OC[C@H]1O[C@@H](n3cc(/C=C/Br)c(=O)[nH]c3=O)C[C@@H]1O)O2 (stereo partly specified)
logP [1]: 1.6 | EC50 (Nucleic Acid): 3.35 µM | SI [2]: 41 | CC50 (P3HR-1 [3]): 137 µM

Cc1cccc2c1OP(=O)(OC[C@H]1O[C@@H](n3cc(/C=C/Br)c(=O)[nH]c3=O)C[C@@H]1O)OC2 (stereo partly specified)
logP [1]: 1.9 | EC50 (Nucleic Acid): 4.11 µM | SI [2]: 30 | CC50 (P3HR-1 [3]): 122 µM
